ChEMBL document CHEMBL1133650, “Gold(III) complexes as potential antitumor agents: solution chemistry and cytotoxic properties of some selected gold(III) compounds” (J Med Chem, 2000)

Key:
A2780 [1] = test: cytotoxic activity toward A2780 ovarian human cell line sensitive (S) to cisplatin in experiment 1; assay type: functional, cell-based
Summary of the method: (§1)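 Cisplatin-sensitive parental A2780/S human ovarian carcinoma cells, grown in RPMI 1640 with FBS at 37 °C under 5% CO2 and subcultured twice weekly. Exponentially growing cells were treated for 72 h, and growth inhibition was measured by sulforhodamine B assay in RPMI 1640 + 5% FBS. IC50 is the mean ± SE of ≥3 determinations, or the mean of two.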

A2780 [2] = test: cytotoxic activity toward A2780 ovarian human cell line resistant (R) to cisplatin in experiment 2; assay type: functional, cell-based
[3] = Ratio of cytotoxic activity against resistant cell line to that of sensitive cell line; assay type: functional
A2780 [4] = test: cytotoxic activity toward A2780 ovarian human cell line sensitive (S) to cisplatin in experiment 3; assay type: functional, cell-based; summary of the method: as §1
A2780 [5] = test: cytotoxic activity toward A2780 ovarian human cell line resistant (R) to cisplatin in experiment 3; assay type: functional, cell-based
Summary of the method: (§2)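 A2780/R human ovarian carcinoma cells, made cisplatin-resistant by repeated weekly 1-h exposure of the parental line to 50 μM cisplatin, kept in RPMI 1640 with FBS at 37 °C and 5% CO2. Exponentially growing cells were exposed to compound for 72 h, and growth was read by SRB assay in RPMI 1640 + 5% FBS. IC50 is the mean ± SE of at least three determinations, or the mean of two.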

A2780 [6] = test: cytotoxic activity toward A2780 ovarian human cell line sensitive (S) to cisplatin in experiment 2; assay type: functional, cell-based
A2780 [7] = test: cytotoxic activity toward A2780 ovarian human cell line sensitive (S) to cisplatin in experiment 8; assay type: functional, cell-based; summary of the method: as §1
A2780 [8] = test: cytotoxic activity toward A2780 ovarian human cell line resistant (R) to cisplatin in experiment 8; assay type: functional, cell-based; summary of the method: as §2
L1210 = test: Cytotoxicity measured against L1210 cell line; assay type: functional, cell-based, Mus musculus
A2780 [9] = test: cytotoxic activity toward A2780 ovarian human cell line sensitive (S) to cisplatin; assay type: functional, cell-based; summary of the method: as §1
A2780 [10] = test: cytotoxic activity toward A2780 ovarian human cell line sensitive (S) to cisplatin in experiment 5; assay type: functional, cell-based; summary of the method: as §1
A2780 [11] = test: cytotoxic activity toward A2780 ovarian human cell line resistant (R) to cisplatin in experiment 5; assay type: functional, cell-based; summary of the method: as §2

Compound: c1ccc(-c2cccc(-c3ccccn3)n2)nc1 [TERPYRIDINE]
- IC50 (A2780 [1]; Homo sapiens, A2780): 0.125 µM
- IC50 (A2780 [2]; Homo sapiens, A2780): 0.36 µM
- Ratio [3]: 2.88

Compound: CISPLATIN [listing 1 of 2 here]
- Ratio [3]: 11.6

Compound: AUCL3(EN2) [listing 1 of 2 here]
- IC50 (A2780 [4]; a2780): 8.36 µM
- IC50 (A2780 [5]; a2780): 17 µM

Compound: AU(TERPY) [listing 1 of 2 here]
- IC50 (A2780 [1]; a2780): 0.2 µM
- IC50 (A2780 [5]; a2780): 0.37 µM

Compound: AUCYCLAM
- IC50 (A2780 [6]): 99 µM
- IC50 (A2780 [2]; a2780): > 120 µM

Compound: CISPLATIN [listing 2 of 2 here]
- IC50 (A2780 [7]): 1.22 µM
- IC50 (A2780 [8]): 14.2 µM
- IC50 (L1210): 2.3 µM

Compound: [Pt-(dien)Cl]Cl
- IC50 (L1210): 271 µM

Compound: AU(TERPY) [listing 2 of 2 here]
- Ratio [3]: 1.23

Compound: AUCL3(EN2) [listing 2 of 2 here]
- Ratio [3]: 2.03

Compound: AUPHEN [listing 1 of 2 here]
- Ratio [3]: 0.92

Compound: [Pt-(en2)]Cl2
- IC50 (L1210): 1680 µM

Compound: AUCL(DIEN) [listing 1 of 2 here]
- Ratio [3]: 2.28

Compound: c1cnc2c(c1)ccc1cccnc12 [PHENANTHROLINE]
- IC50 (A2780 [4]; Homo sapiens, A2780): 3.66 µM
- IC50 (A2780 [5]; Homo sapiens, A2780): 2.73 µM
- Ratio [3]: 0.75

Compound: [AuCl4]-
- IC50 (A2780 [9]): 11 µM

Compound: AUCL(DIEN) [listing 2 of 2 here]
- IC50 (A2780 [6]): 8.2 µM
- IC50 (A2780 [5]; a2780): 18.7 µM

Compound: AUPHEN [listing 2 of 2 here]
- IC50 (A2780 [10]): 3.8 µM
- IC50 (A2780 [11]): 3.49 µM
